Blank lines part the entries; values can stand above or below the compound they belong to.
Columns and labels:
[1] = target: Cyclin-dependent kinase 2 (Homo sapiens, UniProt P24941); assay: Inhibition of human CDK2/CycA
[2] = target: Cyclin-dependent kinase 4/cyclin D1 (Homo sapiens, UniProt P11802); assay: Inhibition of human CDK4/CycD1; assay type: protein-complex assay
Angiopoietin-1 receptor = Angiopoietin-1 receptor (Homo sapiens, UniProt Q02763); assay: Inhibition of human TIE2
[3] = target: Epidermal growth factor receptor (Homo sapiens, UniProt P00533); assay: Inhibition of human EGFR
[4] = target: Insulin-like growth factor 1 receptor (Homo sapiens, UniProt P08069); assay: Inhibition of human IGF1R
Sequence of Insulin-like growth factor 1 receptor (P08069 31-736 limits assumed): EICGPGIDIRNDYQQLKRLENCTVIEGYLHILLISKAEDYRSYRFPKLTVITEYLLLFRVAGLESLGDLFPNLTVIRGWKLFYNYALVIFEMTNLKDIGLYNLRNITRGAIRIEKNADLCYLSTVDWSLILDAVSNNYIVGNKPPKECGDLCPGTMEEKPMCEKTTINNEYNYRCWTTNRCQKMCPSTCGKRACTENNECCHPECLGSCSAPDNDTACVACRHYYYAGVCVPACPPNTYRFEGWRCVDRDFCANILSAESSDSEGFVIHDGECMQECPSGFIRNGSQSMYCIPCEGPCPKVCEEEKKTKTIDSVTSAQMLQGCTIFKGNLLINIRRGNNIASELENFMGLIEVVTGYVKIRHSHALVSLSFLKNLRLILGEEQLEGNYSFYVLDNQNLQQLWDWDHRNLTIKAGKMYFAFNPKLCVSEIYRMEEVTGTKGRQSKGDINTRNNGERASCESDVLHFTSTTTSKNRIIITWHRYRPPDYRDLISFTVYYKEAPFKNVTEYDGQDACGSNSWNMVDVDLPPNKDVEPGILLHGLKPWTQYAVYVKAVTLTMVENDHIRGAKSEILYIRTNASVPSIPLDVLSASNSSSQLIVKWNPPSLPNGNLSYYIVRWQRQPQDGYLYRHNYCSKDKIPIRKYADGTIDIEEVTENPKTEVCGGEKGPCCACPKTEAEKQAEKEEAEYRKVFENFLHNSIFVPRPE
Sequence of Insulin-like growth factor 1 receptor (P08069 741-1367 limits assumed): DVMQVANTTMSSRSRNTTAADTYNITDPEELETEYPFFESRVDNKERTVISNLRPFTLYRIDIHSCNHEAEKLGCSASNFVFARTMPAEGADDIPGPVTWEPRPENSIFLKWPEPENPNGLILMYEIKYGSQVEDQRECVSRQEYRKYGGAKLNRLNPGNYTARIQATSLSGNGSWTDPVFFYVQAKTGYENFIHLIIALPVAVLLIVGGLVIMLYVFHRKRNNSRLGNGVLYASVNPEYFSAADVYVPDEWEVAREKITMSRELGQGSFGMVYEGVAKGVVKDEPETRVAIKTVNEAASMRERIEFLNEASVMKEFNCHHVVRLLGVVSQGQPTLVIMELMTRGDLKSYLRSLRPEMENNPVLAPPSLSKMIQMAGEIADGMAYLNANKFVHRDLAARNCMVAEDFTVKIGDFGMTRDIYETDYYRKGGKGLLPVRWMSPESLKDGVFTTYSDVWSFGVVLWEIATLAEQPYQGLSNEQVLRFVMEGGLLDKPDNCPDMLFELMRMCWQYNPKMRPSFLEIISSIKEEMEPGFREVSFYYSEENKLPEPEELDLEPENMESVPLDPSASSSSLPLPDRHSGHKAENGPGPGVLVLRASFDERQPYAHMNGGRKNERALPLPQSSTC

[5] = target: Vascular endothelial growth factor receptor 2 (Homo sapiens, UniProt P35968); assay: Inhibition of human VEGFR2
Sequence of Vascular endothelial growth factor receptor 2 (P35968 whole entry): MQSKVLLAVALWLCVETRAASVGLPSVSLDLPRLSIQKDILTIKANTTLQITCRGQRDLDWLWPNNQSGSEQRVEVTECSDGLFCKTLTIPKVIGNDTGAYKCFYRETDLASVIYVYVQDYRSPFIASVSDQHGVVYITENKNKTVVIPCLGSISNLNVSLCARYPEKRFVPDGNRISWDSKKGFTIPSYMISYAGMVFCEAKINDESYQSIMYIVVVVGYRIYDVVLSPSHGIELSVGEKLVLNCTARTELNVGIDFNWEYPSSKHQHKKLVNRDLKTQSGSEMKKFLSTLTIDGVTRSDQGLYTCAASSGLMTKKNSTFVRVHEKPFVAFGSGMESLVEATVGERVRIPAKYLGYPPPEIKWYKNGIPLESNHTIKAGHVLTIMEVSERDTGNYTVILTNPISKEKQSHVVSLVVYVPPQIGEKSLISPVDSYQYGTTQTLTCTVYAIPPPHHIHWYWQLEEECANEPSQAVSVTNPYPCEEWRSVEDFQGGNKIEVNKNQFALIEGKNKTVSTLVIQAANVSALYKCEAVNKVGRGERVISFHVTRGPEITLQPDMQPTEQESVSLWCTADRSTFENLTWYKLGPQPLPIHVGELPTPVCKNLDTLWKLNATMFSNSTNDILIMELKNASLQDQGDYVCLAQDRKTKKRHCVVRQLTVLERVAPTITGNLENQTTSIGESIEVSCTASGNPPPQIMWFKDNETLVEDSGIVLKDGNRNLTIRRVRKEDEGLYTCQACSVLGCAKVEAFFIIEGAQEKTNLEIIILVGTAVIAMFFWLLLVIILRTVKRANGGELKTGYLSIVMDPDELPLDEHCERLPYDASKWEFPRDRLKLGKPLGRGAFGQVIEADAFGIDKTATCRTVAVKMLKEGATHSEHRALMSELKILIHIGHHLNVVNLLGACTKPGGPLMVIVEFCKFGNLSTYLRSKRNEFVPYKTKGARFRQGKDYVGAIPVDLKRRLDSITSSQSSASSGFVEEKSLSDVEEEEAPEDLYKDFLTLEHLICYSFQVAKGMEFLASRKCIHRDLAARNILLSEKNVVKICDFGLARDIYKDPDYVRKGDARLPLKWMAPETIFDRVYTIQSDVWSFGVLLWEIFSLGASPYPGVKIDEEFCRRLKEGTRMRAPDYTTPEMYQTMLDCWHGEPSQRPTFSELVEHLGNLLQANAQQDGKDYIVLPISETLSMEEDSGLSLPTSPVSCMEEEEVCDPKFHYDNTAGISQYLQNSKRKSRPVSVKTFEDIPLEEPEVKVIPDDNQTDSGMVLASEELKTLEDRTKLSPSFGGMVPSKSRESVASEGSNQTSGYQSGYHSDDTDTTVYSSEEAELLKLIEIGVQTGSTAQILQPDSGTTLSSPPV

[6] = target: Vascular endothelial growth factor receptor 3 (Homo sapiens, UniProt P35916); assay: Inhibition of human VEGFR3
Streptomyces coelicolor [7] = assay: Inhibition of aph8 phosphorylation in Streptomyces coelicolor cell lysate assessed as [32Pi] incorporation into aph8 at 500 nM by microplate scintillation counter relative to control; parameters: scale not given: the % may be the effect or the level left
Summary of the method: (§1)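 Radiometric in vitro assay of actinobacterial protein kinases. Kinases incubated under standard conditions with [γ-³²P]ATP and aphVIII as substrate, with or without modulators or inhibitors. Read-out was incorporation of the γ-phosphoryl residue into aphVIII.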

Streptomyces coelicolor [8] = assay: Inhibition of Ca(2+))/phosphatidylserine/diacylglycerol-dependent aph8 phosphorylation in Streptomyces coelicolor cell lysate assessed as [32Pi] incorporation into aph8 at 500 nM by microplate scintillation counter relative to control; parameters: scale not given: the % may be the effect or the level left; summary of the method: as §1
Streptomyces coelicolor [9] = assay: Inhibition of aph8-induced kanamycin phosphorylation in Streptomyces coelicolor cell lysate assessed as [32Pi] incorporation into kanamycin at 10 uM by microplate scintillation counter relative to control; parameters: scale not given: the % may be the effect or the level left
Streptomyces lividans [10] = assay: Inhibition of aph8 positive Streptomyces lividans at 75 uM after 20 hrs by paper disk method; assay type: functional; details: read-out: IZ
Summary of the method: (§2)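 Test culture was Streptomyces lividans carrying plasmid pSU23 with the aphVIII gene, whose kanamycin-inactivating activity depends on Ser/Thr kinase phosphorylation. Paper disks (7 mm) held kanamycin (5 µg/disk) plus test compound at subtoxic amounts, about half the minimal growth-inhibitory dose. Disks went on plates of log-phase cells at 28 °C for 20 h. Read-out was lysis zone diameter.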

Streptomyces lividans [11] = assay: Inhibition of aph8 positive Streptomyces lividans at 150 uM after 20 hrs by paper disk method; assay type: functional; details: read-out: IZ; summary of the method: as §2
Streptomyces lividans [12] = assay: Inhibition of aph8 positive Streptomyces lividans at 300 uM after 20 hrs by paper disk method; assay type: functional; details: read-out: IZ; summary of the method: as §2
Streptomyces lividans [13] = assay: Inhibition of aph8 positive Streptomyces lividans at 600 uM after 20 hrs by paper disk method; assay type: functional; details: read-out: IZ; summary of the method: as §2
Streptomyces lividans [14] = assay: Inhibition of aph8 positive Streptomyces lividans at 1200 uM after 20 hrs by paper disk method; assay type: functional; details: read-out: IZ; summary of the method: as §2
Streptomyces lividans [15] = assay: Inhibition of aph8 positive Streptomyces lividans at 5 uM after 20 hrs by paper disk method; assay type: functional; details: read-out: IZ; summary of the method: as §2
Streptomyces lividans [16] = assay: Inhibition of aph8 positive Streptomyces lividans at 10 uM after 20 hrs by paper disk method; assay type: functional; details: read-out: IZ; summary of the method: as §2
Streptomyces lividans [17] = assay: Inhibition of aph8 positive Streptomyces lividans at 25 uM after 20 hrs by paper disk method; assay type: functional; details: read-out: IZ; summary of the method: as §2
Streptomyces lividans [18] = assay: Inhibition of aph8 positive Streptomyces lividans at 50 uM after 20 hrs by paper disk method; assay type: functional; details: read-out: IZ; summary of the method: as §2
Streptomyces lividans [19] = assay: Inhibition of aph8 positive Streptomyces lividans at 100 uM after 20 hrs by paper disk method; assay type: functional; details: read-out: IZ; summary of the method: as §2
[20] = target: Serine/threonine-protein kinase B-raf (Homo sapiens, UniProt P15056, V600E); assay: Inhibition of human B-RAF-V600E mutant
Insulin receptor = Insulin receptor (Homo sapiens, UniProt P06213); assay: Inhibition of human INSR
[21] = target: Hepatocyte growth factor receptor (Homo sapiens, UniProt P08581); assay: Inhibition of human MET
Sequence of Hepatocyte growth factor receptor (P08581 whole entry): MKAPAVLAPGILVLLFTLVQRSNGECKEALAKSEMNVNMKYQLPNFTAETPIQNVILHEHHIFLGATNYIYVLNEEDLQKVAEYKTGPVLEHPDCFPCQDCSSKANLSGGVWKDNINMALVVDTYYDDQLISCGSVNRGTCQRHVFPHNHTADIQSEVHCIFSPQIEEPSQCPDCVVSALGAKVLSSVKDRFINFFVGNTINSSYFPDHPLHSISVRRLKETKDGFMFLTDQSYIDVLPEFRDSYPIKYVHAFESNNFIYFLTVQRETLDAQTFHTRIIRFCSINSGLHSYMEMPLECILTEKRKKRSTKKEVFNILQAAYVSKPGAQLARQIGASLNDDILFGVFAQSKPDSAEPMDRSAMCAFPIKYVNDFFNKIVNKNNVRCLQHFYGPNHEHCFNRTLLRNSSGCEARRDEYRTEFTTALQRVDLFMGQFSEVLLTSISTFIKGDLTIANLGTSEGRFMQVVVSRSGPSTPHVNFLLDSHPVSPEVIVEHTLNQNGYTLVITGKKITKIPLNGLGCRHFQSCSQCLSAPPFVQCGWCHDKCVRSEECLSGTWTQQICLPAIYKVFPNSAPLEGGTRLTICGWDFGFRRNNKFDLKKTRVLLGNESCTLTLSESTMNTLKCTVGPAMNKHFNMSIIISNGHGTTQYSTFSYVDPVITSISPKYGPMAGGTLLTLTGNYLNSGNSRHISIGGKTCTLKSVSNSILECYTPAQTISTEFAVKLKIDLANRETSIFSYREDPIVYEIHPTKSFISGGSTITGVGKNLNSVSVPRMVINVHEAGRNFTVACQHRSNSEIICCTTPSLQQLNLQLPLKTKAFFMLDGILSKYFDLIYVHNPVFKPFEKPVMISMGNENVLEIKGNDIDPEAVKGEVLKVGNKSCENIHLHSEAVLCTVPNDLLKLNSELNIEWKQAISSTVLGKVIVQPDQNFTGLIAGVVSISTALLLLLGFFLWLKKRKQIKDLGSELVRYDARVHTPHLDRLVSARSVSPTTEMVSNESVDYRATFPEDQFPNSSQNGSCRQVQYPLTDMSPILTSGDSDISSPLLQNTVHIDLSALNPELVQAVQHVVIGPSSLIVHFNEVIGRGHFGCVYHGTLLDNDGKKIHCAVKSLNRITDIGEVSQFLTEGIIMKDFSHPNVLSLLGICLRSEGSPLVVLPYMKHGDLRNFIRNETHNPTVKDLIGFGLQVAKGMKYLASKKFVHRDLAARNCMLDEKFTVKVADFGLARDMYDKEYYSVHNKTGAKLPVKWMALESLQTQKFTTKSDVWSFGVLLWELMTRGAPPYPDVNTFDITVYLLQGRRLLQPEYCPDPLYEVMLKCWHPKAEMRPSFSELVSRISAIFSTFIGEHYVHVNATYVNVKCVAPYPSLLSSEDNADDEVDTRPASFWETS

Streptomyces lividans [22] = assay: Inhibition of aph8 positive Streptomyces lividans at 20 uM after 20 hrs by paper disk method; assay type: functional; details: read-out: IZ; summary of the method: as §2
Streptomyces lividans [23] = assay: Inhibition of aph8 positive Streptomyces lividans at 40 uM after 20 hrs by paper disk method; assay type: functional; details: read-out: IZ; summary of the method: as §2
Streptomyces lividans [24] = assay: Inhibition of aph8 positive Streptomyces lividans at 80 uM after 20 hrs by paper disk method; assay type: functional; details: read-out: IZ; summary of the method: as §2
[25] = target: RAC-alpha serine/threonine-protein kinase (Homo sapiens, UniProt P31749); assay: Inhibition of human AKT1
[26] = target: Platelet-derived growth factor receptor beta (Homo sapiens, UniProt P09619); assay: Inhibition of human PDGFRbeta
[27] = target: Serine/threonine-protein kinase PLK1 (Homo sapiens, UniProt P53350); assay: Inhibition of human PLK1
[28] = target: Proto-oncogene tyrosine-protein kinase Src (Homo sapiens, UniProt P12931); assay: Inhibition of human SRC
Ephrin type-B receptor 4 = target: T1, Ephrin type-B receptor 4 (Homo sapiens, UniProt P54760); assay: Inhibition of human EPHB4
T1 sequence (P54760 whole entry): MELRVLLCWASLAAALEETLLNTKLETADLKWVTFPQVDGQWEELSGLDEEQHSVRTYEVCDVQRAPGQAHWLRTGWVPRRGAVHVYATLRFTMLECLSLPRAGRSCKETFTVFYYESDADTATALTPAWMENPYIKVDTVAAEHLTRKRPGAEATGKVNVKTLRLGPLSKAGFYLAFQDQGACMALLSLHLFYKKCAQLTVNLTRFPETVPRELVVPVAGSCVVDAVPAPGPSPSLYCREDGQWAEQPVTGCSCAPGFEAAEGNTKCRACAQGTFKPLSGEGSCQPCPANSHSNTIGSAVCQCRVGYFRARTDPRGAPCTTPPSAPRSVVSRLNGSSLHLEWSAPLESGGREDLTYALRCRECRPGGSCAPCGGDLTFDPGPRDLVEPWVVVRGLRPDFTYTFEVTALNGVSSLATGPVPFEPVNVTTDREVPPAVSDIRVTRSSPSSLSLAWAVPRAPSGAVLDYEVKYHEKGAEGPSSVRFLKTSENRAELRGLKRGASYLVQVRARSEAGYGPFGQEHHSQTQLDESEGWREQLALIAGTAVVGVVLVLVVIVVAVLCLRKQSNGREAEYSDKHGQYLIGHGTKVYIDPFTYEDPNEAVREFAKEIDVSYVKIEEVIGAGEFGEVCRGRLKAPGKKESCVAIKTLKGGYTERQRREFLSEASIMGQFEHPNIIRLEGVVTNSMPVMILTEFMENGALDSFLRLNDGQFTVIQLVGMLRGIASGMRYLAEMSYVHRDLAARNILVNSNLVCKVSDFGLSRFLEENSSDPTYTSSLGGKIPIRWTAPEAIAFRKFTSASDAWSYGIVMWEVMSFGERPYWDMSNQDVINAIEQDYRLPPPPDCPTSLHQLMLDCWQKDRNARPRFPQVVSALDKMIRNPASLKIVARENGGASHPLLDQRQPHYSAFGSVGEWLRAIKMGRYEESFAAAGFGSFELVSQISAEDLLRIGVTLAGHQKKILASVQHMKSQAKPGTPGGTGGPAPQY

[29] = target: Receptor tyrosine-protein kinase erbB-2 (Homo sapiens, UniProt P04626); assay: Inhibition of human ERBB2
Focal adhesion kinase 1 = Focal adhesion kinase 1 (Homo sapiens, UniProt Q05397); assay: Inhibition of human FAK

Sequence of Cyclin-dependent kinase 4/cyclin D1 (P11802 whole entry): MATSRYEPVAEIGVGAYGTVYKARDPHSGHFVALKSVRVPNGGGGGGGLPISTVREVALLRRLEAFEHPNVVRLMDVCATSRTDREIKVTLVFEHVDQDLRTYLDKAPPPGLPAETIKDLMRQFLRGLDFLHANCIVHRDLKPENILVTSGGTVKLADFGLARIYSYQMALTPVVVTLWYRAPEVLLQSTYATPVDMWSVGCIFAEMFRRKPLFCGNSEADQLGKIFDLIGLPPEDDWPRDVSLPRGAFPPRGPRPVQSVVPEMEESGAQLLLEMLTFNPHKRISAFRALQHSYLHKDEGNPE
Sequence of Cyclin-dependent kinase 4/cyclin D1 (P24385 whole entry, further chain): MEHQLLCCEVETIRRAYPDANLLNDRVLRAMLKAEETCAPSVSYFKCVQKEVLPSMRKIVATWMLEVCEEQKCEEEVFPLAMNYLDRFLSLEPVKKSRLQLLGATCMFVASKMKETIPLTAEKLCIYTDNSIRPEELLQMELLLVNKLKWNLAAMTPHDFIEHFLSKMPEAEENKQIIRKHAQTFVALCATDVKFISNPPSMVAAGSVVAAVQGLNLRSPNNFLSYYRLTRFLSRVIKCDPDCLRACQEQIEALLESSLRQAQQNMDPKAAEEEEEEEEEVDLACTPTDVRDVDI

Structure (SMILES): CCNC(=N)SCCCN1C(=O)C2=C(C1=O)n1ccc3cccc(c31)C1Cc3ccccc3N21 (configuration not stated)
IC50 [1]: 6.8 µM

Structure (SMILES): N=C(Nc1ccccc1)SCCCN1C(=O)C2=C(C1=O)n1ccc3cccc(c31)C1Cc3ccccc3N21 (configuration not stated)
IC50 [1]: 5.1 µM | IC50 [2]: 7.9 µM | IC50 (Angiopoietin-1 receptor): 8.9 µM | IC50 [3]: 9.5 µM | IC50 [4]: 2.3 µM | IC50 [5]: 4.3 µM | IC50 [6]: 9.6 µM

Structure (SMILES): O=C(O)CN(CCOCCOCCN(CC(=O)O)CC(=O)O)CC(=O)O
Activity (Streptomyces coelicolor [7]): 94%

Structure (SMILES): CNC(=N)SCCCN1C(=O)C2=C(C1=O)n1ccc3cccc(c31)C1Cc3ccccc3N21 (configuration not stated)
IC50 [20]: 8 µM | IC50 [1]: 5.3 µM | IC50 [2]: 5.7 µM | IC50 (Insulin receptor): 5.1 µM | IC50 [21]: 6.7 µM

Structure (SMILES): CCN(CC)CCCN1C(=O)C2=C(C1=O)n1ccc3cccc(c31)C1Cc3ccccc3N21 (configuration not stated)
Activity (Streptomyces coelicolor [9]): 94% | zone of inhibition at 5 µM (Streptomyces lividans [15]): 0 mm | zone of inhibition at 10 µM (Streptomyces lividans [16]): 0 mm | zone of inhibition at 20 µM (Streptomyces lividans [22]): 7.5 mm | zone of inhibition at 40 µM (Streptomyces lividans [23]): 9 mm | zone of inhibition at 80 µM (Streptomyces lividans [24]): 11 mm

The next lines start with results.

Activity (Streptomyces coelicolor [8]): 152% | Activity (Streptomyces coelicolor [9]): 95%
Structure (SMILES): CN(C)CCCn1cc(C2=C(c3c[nH]c4ccccc34)C(=O)NC2=O)c2ccccc21 [GF-109203]
zone of inhibition at 75 µM (Streptomyces lividans [10]): 0 mm | zone of inhibition at 150 µM (Streptomyces lividans [11]): 0 mm | zone of inhibition at 300 µM (Streptomyces lividans [12]): 7.5 mm | zone of inhibition at 600 µM (Streptomyces lividans [13]): 9 mm | zone of inhibition at 1200 µM (Streptomyces lividans [14]): 10 mm

Activity (Streptomyces coelicolor [9]): 92%
Structure (SMILES): CCN(CC)Cc1cn2c3c(cccc13)C1Cc3ccccc3N1C1=C2C(=O)NC1=O (configuration not stated)
zone of inhibition at 5 µM (Streptomyces lividans [15]): 0 mm | zone of inhibition at 10 µM (Streptomyces lividans [16]): 0 mm | zone of inhibition at 25 µM (Streptomyces lividans [17]): 7.5 mm | zone of inhibition at 50 µM (Streptomyces lividans [18]): 9 mm | zone of inhibition at 100 µM (Streptomyces lividans [19]): 12 mm

IC50 [25]: 9 µM | IC50 [20]: 1.2 µM | IC50 [1]: 3.6 µM | IC50 [2]: 2.7 µM | IC50 (Insulin receptor): 2.6 µM | IC50 [21]: 3.3 µM | IC50 [26]: 4.2 µM | IC50 [27]: 9.9 µM | IC50 [28]: 3.8 µM | IC50 (Ephrin type-B receptor 4): 2300 nM | IC50 [29]: 7.7 µM | IC50 (Focal adhesion kinase 1): 4.4 µM | IC50 [4]: 4 µM | IC50 [5]: 4.1 µM
Structure (SMILES): N=C(N)SCCCn1c(=O)c2c(c1=O)n1c3ccccc3cc1c1cccc3ccn2c31
